Experimental data as given in ChEMBL document CHEMBL2311350, “Discovery of a novel phenylethyl benzamide glucokinase activator for the treatment of type 2 diabetes mellitus” (Bioorg Med Chem Lett, 2013).
Active and inactive are the calls of the source. The rule behind the calls is not given here.

Tests used:
[1] = target: T1, Hexokinase-1 (Homo sapiens) (UniProt P19367); assay: Induction of hexokinase 1 (unknown origin)
T1 sequence (whole entry): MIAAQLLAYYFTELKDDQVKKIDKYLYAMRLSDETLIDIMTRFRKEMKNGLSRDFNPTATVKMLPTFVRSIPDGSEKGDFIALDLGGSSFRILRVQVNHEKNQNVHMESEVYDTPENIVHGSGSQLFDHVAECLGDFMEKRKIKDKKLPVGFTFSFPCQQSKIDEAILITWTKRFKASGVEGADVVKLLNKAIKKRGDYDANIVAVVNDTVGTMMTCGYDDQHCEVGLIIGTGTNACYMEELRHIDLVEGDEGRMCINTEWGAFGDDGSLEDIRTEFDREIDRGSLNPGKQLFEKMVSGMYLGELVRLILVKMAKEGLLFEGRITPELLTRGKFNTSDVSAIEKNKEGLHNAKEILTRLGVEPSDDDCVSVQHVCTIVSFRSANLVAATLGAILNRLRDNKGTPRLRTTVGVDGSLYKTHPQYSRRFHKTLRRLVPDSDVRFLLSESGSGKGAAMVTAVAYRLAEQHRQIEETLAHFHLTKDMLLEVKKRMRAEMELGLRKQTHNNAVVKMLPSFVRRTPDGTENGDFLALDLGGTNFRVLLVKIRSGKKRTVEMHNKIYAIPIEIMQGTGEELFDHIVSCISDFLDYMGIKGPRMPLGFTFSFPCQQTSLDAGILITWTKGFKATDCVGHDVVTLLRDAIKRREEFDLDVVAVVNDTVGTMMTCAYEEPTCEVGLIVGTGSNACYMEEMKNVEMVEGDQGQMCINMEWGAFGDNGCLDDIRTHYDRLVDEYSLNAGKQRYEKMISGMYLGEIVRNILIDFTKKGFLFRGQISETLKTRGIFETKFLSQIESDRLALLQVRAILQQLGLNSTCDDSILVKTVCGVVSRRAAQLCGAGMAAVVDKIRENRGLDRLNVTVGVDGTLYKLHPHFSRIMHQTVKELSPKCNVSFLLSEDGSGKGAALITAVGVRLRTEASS
Summary of the method: (§1)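 Selectivity tested in enzymatic hexokinase 1 and hexokinase 2 activity assays.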

Mus musculus [2] = species on record: Mus musculus; assay: Antidiabetic activity in ob/ob mouse assessed as reduction in basal glucose level measured after acute treatment; assay type: functional, organism-based
Summary of the method: (§2)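 Basal blood glucose change followed after acute oral dosing in non-diabetic C57BL/J6 or diabetic ob/ob mice.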

[3] = target: T2, Hexokinase-4 (Homo sapiens) (UniProt P35557); assay: Induction of human pancreatic glucokinase activity assessed as half maximal saturation concentration of glucose at 5 mM glucose concentration
T2 sequence (whole entry): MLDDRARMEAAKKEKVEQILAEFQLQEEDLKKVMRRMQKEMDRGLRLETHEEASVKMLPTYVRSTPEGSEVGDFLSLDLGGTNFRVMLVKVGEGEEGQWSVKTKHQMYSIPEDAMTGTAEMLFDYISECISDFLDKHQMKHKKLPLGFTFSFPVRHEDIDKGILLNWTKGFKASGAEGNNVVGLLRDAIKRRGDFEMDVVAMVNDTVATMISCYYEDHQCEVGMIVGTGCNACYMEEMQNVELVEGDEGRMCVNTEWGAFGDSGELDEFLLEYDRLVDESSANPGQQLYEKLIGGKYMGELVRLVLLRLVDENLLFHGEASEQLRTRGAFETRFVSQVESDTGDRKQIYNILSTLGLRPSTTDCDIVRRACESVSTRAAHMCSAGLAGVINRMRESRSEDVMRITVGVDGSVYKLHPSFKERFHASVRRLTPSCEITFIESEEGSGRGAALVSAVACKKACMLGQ
Summary of the method: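 Enzymatic assay with purified recombinant human pancreatic or liver glucokinase, read as fold increase in activity at 5.0 mM glucose. EC50 is the mean of at least duplicate runs. For the pancreatic enzyme, glucose S0.5 and Vmax were also determined.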

[4] = target: T3, Hexokinase-2 (Homo sapiens) (UniProt P52789); assay: Induction of hexokinase 2 (unknown origin); summary of the method: as §1
T3 sequence (whole entry): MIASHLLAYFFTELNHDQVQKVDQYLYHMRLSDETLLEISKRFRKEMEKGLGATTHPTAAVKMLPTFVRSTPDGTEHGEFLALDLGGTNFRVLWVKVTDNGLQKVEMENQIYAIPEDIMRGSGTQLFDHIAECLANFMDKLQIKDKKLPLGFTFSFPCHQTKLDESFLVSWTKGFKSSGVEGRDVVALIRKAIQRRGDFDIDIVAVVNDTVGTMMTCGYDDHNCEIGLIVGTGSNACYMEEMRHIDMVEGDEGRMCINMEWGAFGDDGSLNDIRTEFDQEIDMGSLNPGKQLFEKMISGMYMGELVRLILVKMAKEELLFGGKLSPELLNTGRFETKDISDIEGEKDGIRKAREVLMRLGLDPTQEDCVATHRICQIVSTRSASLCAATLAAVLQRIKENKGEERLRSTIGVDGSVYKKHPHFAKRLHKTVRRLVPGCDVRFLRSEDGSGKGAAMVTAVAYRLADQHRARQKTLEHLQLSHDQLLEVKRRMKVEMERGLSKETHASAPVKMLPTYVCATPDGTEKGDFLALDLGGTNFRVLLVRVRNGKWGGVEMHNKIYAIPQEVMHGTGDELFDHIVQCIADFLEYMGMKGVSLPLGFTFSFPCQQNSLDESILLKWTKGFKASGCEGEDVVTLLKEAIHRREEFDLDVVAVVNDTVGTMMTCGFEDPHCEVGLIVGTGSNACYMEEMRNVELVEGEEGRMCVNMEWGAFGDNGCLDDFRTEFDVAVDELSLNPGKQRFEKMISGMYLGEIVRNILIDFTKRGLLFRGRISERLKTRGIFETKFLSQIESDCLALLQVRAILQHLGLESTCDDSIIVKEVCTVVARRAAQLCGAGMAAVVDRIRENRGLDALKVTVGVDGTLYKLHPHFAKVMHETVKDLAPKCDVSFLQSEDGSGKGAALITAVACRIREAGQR

Mus musculus [5] = species on record: Mus musculus; assay: Antidiabetic activity in C57BL/J mouse assessed as reduction in basal glucose level measured after acute treatment; assay type: functional, organism-based; summary of the method: as §2
MIN6 = assay: Induction of insulin secretion in mouse MIN6 cells; assay type: functional, cell-based
Summary of the method: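 Glucose-dependent insulin secretion measured in the mouse pancreatic beta-cell line MIN-6 across glucose levels.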

Mus musculus [6] = species on record: Mus musculus; assay: Increase in oral glucose tolerance in C57BL/J mouse; assay type: functional, organism-based
Summary of the method: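 C57BL/J6 mice given oral dosing followed by an oral glucose tolerance test. Plasma glucose was tracked over time and glucose AUC reduction calculated. Several doses were tested, including 50 and 150 mg/kg. Hypoglycemia risk was judged from the glucose profiles.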

Mus musculus [7] = species on record: Mus musculus; assay: Antidiabetic activity in ob/ob mouse assessed as reduction in blood glucose level measured after subchronic treatment; assay type: functional, organism-based
Summary of the method: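 ob/ob mice dosed orally and repeatedly in a subchronic study. Blood glucose, serum lipids and body weight were monitored.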

Activity [1]: inactive
Activity [3]: Active
Activity [4]: inactive
Structure (SMILES): COC[C@H](C)Oc1cc(CCc2c(F)cccc2F)cc(C(=O)Nc2ccc(C(=O)O)cn2)c1
Activity (Mus musculus [2]): Active
Activity (Mus musculus [5]): Active
Activity (MIN6): Dose-dependent effect
Activity (Mus musculus [6]): Dose-dependent effect
Activity (Mus musculus [7]): Active
